Laboratory results: ChEMBL document CHEMBL4321860, “Disrupting the Conserved Salt Bridge in the Trimerization of Influenza A Nucleoprotein” (J Med Chem, 2020)
The source made the active and inactive calls. No cut-off for these calls is given here.

Assays:
[1] = Inhibition of nucleoprotein trimerization in recombinant Influenza A virus A/WSN/1933 (H1N1) infected in MDCK cells assessed as reduction in reduction in E339(carboxyl group)-R416(guanidino group) interaction by measuring virus-induced cytopathic effect after 48 hrs by CellTiter 96 AQueous non-radioactive cell proliferation assay; format: cell-based
How it was run: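 CPE protection assay. Virus at 100 TCID₅₀ is mixed 1:1 with compound at varied concentrations and added to MDCK cells (1 × 10⁵ cells/mL). After 48 h at 37 °C/5% CO₂, CPE is read with CellTiter 96 AQueous reagent. EC₅₀, the concentration giving 50% protection from CPE, is obtained by fitting percent CPE against concentration.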

[2] = Cytotoxicity against dog MDCK cells after 48 hrs by CellTiter 96 AQueous non-radioactive cell proliferation assay; format: cell-based, Canis lupus familiaris
How it was run: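 MDCK cells, grown in DMEM with 10% FBS and penicillin−streptomycin at 37 °C/5% CO₂, seeded at 1 × 10⁵ cells/mL and exposed to varied compound concentrations without virus. Incubated 48 h at 37 °C under 5% CO₂, then read with CellTiter 96 AQueous (MTS) reagent. CC₅₀ is the 50% cytotoxic concentration from the curve fit.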

[3] = Aqueous solubility of compound; format: physicochemical; details: buffer
Influenza A virus [4] = experiment: Antiviral activity against Influenza A virus A/WSN/1933 (H1N1) infected in BALB/c mouse assessed as increase in animal body weight at 20 mg/kg/day, ip administered for 5 days and measured after 10 days post infection; format: functional, organism-based
How it was run: (§1)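 Female BALB/c mice (18−20 g), quarantined 48−72 h, anesthetized i.p. (zoletil or ketamine/xylazine). Drug in PBS with 40% PEG 400 given i.p. twice daily for 5 days. Intranasal virus challenge (25 μL, 2X mouse LD₅₀) 4 h after first dose. Vehicle-only controls on the same schedule; 10 mice/group. Survival and body weight recorded daily for 14 days.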

Influenza A virus [5] = experiment: Antiviral activity against Influenza A virus A/WSN/1933 (H1N1) infected in BALB/c mouse assessed as animal survival rate at 20 mg/kg/day, ip administered for 5 days and measured after 14 days relative to control; format: functional; how it was run: as §1

With `CCOCCCNC(=O)c1csc(Nc2cc(F)c(Cl)c(F)c2)n1` [listing 1 of 2 here] the EC50 [1] was 0.12 µM, the CC50 at 48 h [2] was over 100 µM and the solubility [3] was “Insoluble”.

`CC(C)OCCCNC(=O)c1csc(Nc2ccc(Cl)cc2)n1` gave an EC50 [1] of 1.2 µM and a CC50 at 48 h [2] of over 100 µM.

`O=C(NCCCN1CCOCC1)c1csc(Nc2cc(Cl)c(Cl)c(Cl)c2)n1` showed an EC50 [1] of 1.5 µM and a CC50 at 48 h [2] of 41 µM.

In the case of `CC(C)OCCCNC(=O)c1csc(Nc2cc(F)c(Cl)c(F)c2)n1` [listing 1 of 2 here], the Activity (Influenza A virus [4]) is reported as “Active”.

`CC(C)OCCCNC(=O)c1csc(Nc2ccc(Cl)c(Cl)c2)n1` showed an EC50 [1] of 0.7 µM and a CC50 at 48 h [2] of 100 µM.

With `Cc1cc(Nc2nc(C(=O)NCCCN3CCOCC3)cs2)ccc1Cl` the EC50 [1] was 3.7 µM and the CC50 at 48 h [2] was 47 µM.

With `CCOCCCNC(=O)c1csc(Nc2cc(F)c(Cl)c(F)c2)n1.CS(=O)(=O)O.CS(=O)(=O)O` the Activity (Influenza A virus [5]) was 70%.

`CC(C)OCCCNC(=O)c1csc(Nc2cc(F)c(Cl)c(F)c2)n1.O=S(=O)(O)O.O=S(=O)(O)O` gave an Activity (Influenza A virus [5]) of 30%.

In the case of `Cc1cc(Nc2nc(C(=O)NCCCN3CCOCC3)cs2)cc(C)c1Cl`, the EC50 [1] is reported as 3.1 µM and the CC50 at 48 h [2] is reported as 45.7 µM.

With `CCOCCCNC(=O)c1csc(Nc2cc(F)c(Cl)c(F)c2)n1` [listing 2 of 2 here] the Activity (Influenza A virus [4]) was “Active”.

Work on `O=C(NCCCN1CCOCC1)c1csc(Nc2ccc(Cl)c(Cl)c2)n1` yielded an EC50 [1] of 2.7 µM and a CC50 at 48 h [2] of 35.6 µM.

Work on `CCOCCCNC(=O)c1csc(Nc2ccc(Cl)c(Cl)c2)n1` yielded an EC50 [1] of 0.2 µM and a CC50 at 48 h [2] of over 100 µM.

Work on `CCOCCCNC(=O)c1csc(Nc2ccc(Cl)c(F)c2)n1` yielded an EC50 [1] of 0.6 µM and a CC50 at 48 h [2] of over 100 µM.

`CC(C)OCCCNC(=O)c1csc(Nc2cc(Cl)c(Cl)c(Cl)c2)n1` showed an EC50 [1] of 0.6 µM and a CC50 at 48 h [2] of over 100 µM.

In the case of `CC(C)OCCCNC(=O)c1csc(Nc2ccc(Cl)c(F)c2)n1`, the EC50 [1] is reported as 0.5 µM and the CC50 at 48 h [2] is reported as over 100 µM.

For `CC(C)OCCCNC(=O)c1csc(Nc2cc(F)c(Cl)c(F)c2)n1` [listing 2 of 2 here], the EC50 [1] was 0.11 µM, the CC50 at 48 h [2] was over 100 µM and the solubility [3] was “Insoluble”.

`CCOCCCNC(=O)c1csc(Nc2cc(Cl)c(Cl)c(Cl)c2)n1` gave an EC50 [1] of 0.4 µM and a CC50 at 48 h [2] of over 100 µM.

`CCOCCCNC(=O)c1csc(Nc2ccc(Cl)c(C)c2)n1` showed an EC50 [1] of 1 µM and a CC50 at 48 h [2] of 52 µM.

`Cc1cc(Nc2nc(C(=O)NCCCOC(C)C)cs2)ccc1Cl` gave an EC50 [1] of 1.2 µM and a CC50 at 48 h [2] of over 100 µM.

With `CCOCCCNC(=O)c1csc(Nc2cc(C)c(Cl)c(C)c2)n1` the EC50 [1] was 2.3 µM and the CC50 at 48 h [2] was over 100 µM.

Compound `CCOCCCNC(=O)c1csc(Nc2ccc(Cl)cc2)n1` has an EC50 [1] of 1.3 µM and a CC50 at 48 h [2] of over 100 µM.

Work on `Cc1cc(Nc2nc(C(=O)NCCCOC(C)C)cs2)cc(C)c1Cl` yielded an EC50 [1] of 1.3 µM and a CC50 at 48 h [2] of over 100 µM.

In the case of `O=C(NCCCN1CCOCC1)c1csc(Nc2ccc(Cl)c(F)c2)n1`, the EC50 [1] is reported as 3.2 µM and the CC50 at 48 h [2] is reported as 45 µM.

`O=C(NCCCN1CCOCC1)c1csc(Nc2cc(F)c(Cl)c(F)c2)n1` gave an EC50 [1] of 0.8 µM and a CC50 at 48 h [2] of 52 µM.

In the case of `O=C(NCCCN1CCOCC1)c1csc(Nc2ccc(Cl)cc2)n1`, the EC50 [1] is reported as 3.1 µM and the CC50 at 48 h [2] is reported as over 100 µM.
